Measurements published in ChEMBL document CHEMBL4342468, “Evolution of a 4-Benzyloxy-benzylamino Chemotype to Provide Efficacious, Potent, and Isoform Selective PPARα Agonists as Leads for Retinal Disorders” (J Med Chem, 2020).

Columns and labels:
[1] = target: T1, Peroxisome proliferator-activated receptor alpha (Homo sapiens) (UniProt Q07869); test: Binding affinity to His tagged PPARalpha LBD (unknown origin) expressed in Escherichia coli Rosetta (DE3) assessed as change in entropy at 25 degree C by isothermal titration calorimetry
T1 sequence (whole entry): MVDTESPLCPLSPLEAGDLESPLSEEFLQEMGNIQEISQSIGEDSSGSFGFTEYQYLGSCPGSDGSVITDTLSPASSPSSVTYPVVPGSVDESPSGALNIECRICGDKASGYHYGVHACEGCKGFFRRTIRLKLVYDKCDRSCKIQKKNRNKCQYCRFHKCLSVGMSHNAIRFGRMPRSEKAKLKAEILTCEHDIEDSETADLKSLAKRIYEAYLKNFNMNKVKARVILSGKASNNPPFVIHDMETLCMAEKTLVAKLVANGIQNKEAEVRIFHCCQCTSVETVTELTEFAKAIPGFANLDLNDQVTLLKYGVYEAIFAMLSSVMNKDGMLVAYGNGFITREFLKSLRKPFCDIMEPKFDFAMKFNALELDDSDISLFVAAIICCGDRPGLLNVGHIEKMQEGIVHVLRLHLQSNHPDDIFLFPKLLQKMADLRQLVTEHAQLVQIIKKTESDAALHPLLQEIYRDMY

[2] = target: T1, Peroxisome proliferator-activated receptor alpha (Homo sapiens); test: Binding affinity to His-tagged PPARalpha LBD (unknown origin) expressed in Escherichia coli Rosetta (DE3) assessed as change in enthalpy at 25 degree C by isothermal titration calorimetry
[3] = target: T2, Peroxisome proliferator-activated receptor gamma (Homo sapiens, UniProt P37231); test: Agonist activity at human PPARgamma expressed in nonhuman mammalian cells assessed as increase in receptor transcriptional activity incubated for 22 to 24 hrs by luciferase reporter gene assay; format: cell-based
T2 sequence (P37231 whole entry): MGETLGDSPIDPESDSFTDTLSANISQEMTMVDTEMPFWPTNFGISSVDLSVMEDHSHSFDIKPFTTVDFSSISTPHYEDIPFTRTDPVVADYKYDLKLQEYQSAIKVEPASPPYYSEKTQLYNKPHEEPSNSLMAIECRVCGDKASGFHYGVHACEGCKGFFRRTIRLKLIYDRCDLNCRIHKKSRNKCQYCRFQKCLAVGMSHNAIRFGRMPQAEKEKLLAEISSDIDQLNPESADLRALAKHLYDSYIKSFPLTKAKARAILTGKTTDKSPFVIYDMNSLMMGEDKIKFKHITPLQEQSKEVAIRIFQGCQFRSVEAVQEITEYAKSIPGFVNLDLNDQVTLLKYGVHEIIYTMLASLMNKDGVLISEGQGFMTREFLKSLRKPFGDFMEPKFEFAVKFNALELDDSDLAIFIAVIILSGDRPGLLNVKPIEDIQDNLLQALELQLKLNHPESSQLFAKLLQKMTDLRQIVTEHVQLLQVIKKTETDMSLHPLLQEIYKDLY
Method in brief: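 Reporter cells (nonhuman mammalian, engineered PPAR receptor with luciferase linked to response promoter) pre-incubated 4–6 h at 37 °C, 5% CO2 in medium with 10% charcoal-stripped FBS. Medium replaced with compound-containing screening medium, 22–24 h at 37 °C, then luciferase detection reagent, luminescence read. Multi-point dose-response for EC50; mean ± SEM of at least two separate experiments in triplicate.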

[4] = target: T3, Peroxisome proliferator-activated receptor delta (Homo sapiens, UniProt Q03181); test: Agonist activity at human PPARdelta expressed in nonhuman mammalian cells assessed as increase in receptor transcriptional activity incubated for 22 to 24 hrs by luciferase reporter gene assay; format: cell-based
T3 sequence (Q03181 whole entry): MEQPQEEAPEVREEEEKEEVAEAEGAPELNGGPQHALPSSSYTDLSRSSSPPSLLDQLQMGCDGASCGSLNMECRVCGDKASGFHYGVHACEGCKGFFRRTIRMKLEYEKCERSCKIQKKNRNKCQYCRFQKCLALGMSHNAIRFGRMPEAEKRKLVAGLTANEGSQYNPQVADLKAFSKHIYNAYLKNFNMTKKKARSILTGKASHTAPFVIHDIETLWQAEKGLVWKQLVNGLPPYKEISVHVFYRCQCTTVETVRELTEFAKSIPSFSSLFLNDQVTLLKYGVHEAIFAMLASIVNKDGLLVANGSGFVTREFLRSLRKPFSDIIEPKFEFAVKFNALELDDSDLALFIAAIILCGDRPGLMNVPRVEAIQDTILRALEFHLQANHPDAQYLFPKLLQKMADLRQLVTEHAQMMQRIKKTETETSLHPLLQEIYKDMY

[5] = target: T1, Peroxisome proliferator-activated receptor alpha (Homo sapiens); test: Agonist activity at human PPARalpha expressed in nonhuman mammalian cells assessed as maximal increase in receptor transcriptional activity incubated for 22 to 24 hrs by luciferase reporter gene assay relative to GW590735; format: cell-based
[6] = target: T4, Peroxisome proliferator-activated receptor alpha (Homo sapiens, UniProt Q07869)
T4 sequence (Q07869 whole entry): T1 sequence (whole entry)

[7] = Toxicity in STZ-induced diabetic retinopathy Brown Norway rat model assessed as liver weight at 23 mg/kg, ip administered daily for 4 weeks starting at 2 weeks post STZ challenge relative to body weight (reference value: 4.36 +/- 0.37%); format: organism-based; conditions: in vivo
[8] = system: Rattus norvegicus; test: Protection against STZ-induced diabetic retinopathy Brown Norway rat model assessed as reduction in vascular leakage by measuring retinal vascular permeability at 23 mg/kg, ip administered daily for 4 weeks starting at 2 weeks post STZ challenge measured per mg of total retinal protein by Evan blue dye based assay (reference value: 0.090 +/- 0.015 microg); format: functional
Method in brief: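 Male Brown Norway rats aged 8 weeks (legend: 7–8 weeks) made diabetic with STZ 55 mg/kg i.p.; blood glucose >350 mg/dl at day 3. Starting 2 weeks after STZ, daily i.p. compound or same-volume vehicle for 4 weeks. Under ketamine/xylazine, Evans blue 30 mg/ml at 1 µl/g given i.v. via femoral vein and circulated 2 h. Perfusion with 1% paraformaldehyde in citrate buffer, pH 4.2, at 37°C. Retina extracted in formamide 18 h at 70°C, ultracentrifuged, A620 read. Dye amount from a standard curve, normalized to total protein. Groups compared by Student's t-test, mean ± SD.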

[9] = species: Homo sapiens; test: Selectivity index, ratio of EC50 for human PPARdelta expressed in nonhuman mammalian cells to EC50 for human PPARalpha expressed in nonhuman mammalian cells measured after 22 to 24 hrs by luciferase reporter gene assay; format: cell-based
Method in brief: (§1)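 Reporter cells (non-human mammalian) expressing human PPARα, γ or δ linked to a luciferase reporter were pre-incubated 4–6 h at 37 °C, 5% CO2 in medium with 10% charcoal-stripped FBS. SI = EC50(PPARγ or δ)/EC50(PPARα).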

[10] = species: Homo sapiens; test: Selectivity index, ratio of EC50 for human PPARgamma expressed in nonhuman mammalian cells to EC50 for human PPARalpha expressed in nonhuman mammalian cells measured after 22 to 24 hrs by luciferase reporter gene assay; format: cell-based; method in brief: as §1

| SMILES | fold change (FC) [5] | EC50 [6] [nM] | also measured |
| --- | --- | --- | --- |
| O=C(O)c1cccc(NCc2ccc(OCc3ccc(F)cc3)cc2)c1 | 1.3 | – | -TdeltaS [1]: 0.98 kcal/mol; deltaH [2]: -8.18 kcal/mol; EC50 [3]: > 100000 nM; EC50 [4]: > 100000 nM |
| C[C@@H](Oc1ccc(CNc2cccc(C(=O)O)c2)cc1)c1ccc(F)cc1 | 0.6 | 25600 | – |
| C[C@H](Oc1ccc(CNc2cccc(C(=O)O)c2)cc1)c1ccc(F)cc1 | 1.6 | – | – |
| CC(C)(Oc1ccc(C(=O)c2ccc(Cl)cc2)cc1)C(=O)O [FENOFIBRIC ACID] | – | – | Activity [7]: 5.79%; Activity [8]: 0.059 µg |
| O=C(O)c1cccc(NCc2ccc(OCc3ccc(I)cc3)cc2)c1 | 1.1 | 1450 | – |
| Cc1cc(CNc2cccc(C(=O)O)c2)ccc1OCc1cc(F)cc(F)c1 | 1.6 | – | – |
| CC(C)(Oc1ccc(NCc2ccc(OCc3ccc(F)cc3)cc2)cc1)C(=O)O | 1.8 | – | – |
| COc1ccc(COc2ccc(CNc3cccc(OC(C)(C)C(=O)O)c3)cc2)cc1 | 1.8 | – | – |
| O=C(O)c1cccc(NCc2ccc(OCc3ccccc3F)cc2)c1 | 1 | – | – |
| CS(=O)(=O)Nc1cccc(NCc2ccc(OCc3ccc(F)cc3)cc2)c1 | 0.1 | – | – |
| Cc1cc(CNc2cccc(C(=O)O)c2)ccc1OCc1ccc(F)c(F)c1 | 1.6 | – | – |
| O=C(O)c1cc(F)cc(NCc2ccc(OCc3ccc(F)cc3)cc2)c1 | 1.1 | 580 | Ratio EC50 [9]: > 170; EC50 [3]: > 100000 nM; Ratio EC50 [10]: > 170; EC50 [4]: > 100000 nM |
| N#Cc1ccc(COc2ccc(CNc3cccc(C(=O)O)c3)cc2)cc1 | 1 | – | – |
| O=C(O)c1cc(Cl)cc(NCc2ccc(OCc3ccc(F)cc3)cc2)c1 | 1.1 | – | – |
| NS(=O)(=O)c1cccc(NCc2ccc(OCc3ccc(F)cc3)cc2)c1 | 0.1 | – | – |
| CC(C)(Oc1cccc(NCc2ccc(OCc3ccc(C(F)(F)F)cc3)cc2)c1)C(=O)O | 1.2 | – | – |
| Cc1nc(-c2ccc(C(F)(F)F)cc2)sc1C(=O)NCc1ccc(OC(C)(C)C(=O)O)cc1 | 1 | – | -TdeltaS [1]: 4.9 kcal/mol; deltaH [2]: -14.1 kcal/mol |
| CN(Cc1ccc(OCc2ccc(F)cc2)cc1)c1cccc(C(=O)O)c1 | 1.7 | 900 | – |
| Cc1cc(CNc2cccc(C(=O)O)c2)ccc1OCc1ccc(Br)cc1 | 1.3 | – | – |
| O=C(O)c1cccc(NCc2ccc(OCc3ccc(Cl)cc3)cc2)c1 | 1.5 | 830 | – |
| O=C(O)c1cc(Br)cc(NCc2ccc(OCc3ccc(F)cc3)cc2)c1 | 1.4 | 1120 | Ratio EC50 [9]: > 100; EC50 [3]: > 100000 nM; Ratio EC50 [10]: > 100; EC50 [4]: > 100000 nM |
| O=C(O)c1cccc(NCc2ccc(OCc3ccc(F)cc3)c(OCc3ccc(F)cc3)c2)c1 | 1.4 | 810 | – |
| O=C(O)c1ccc(NCc2ccc(OCc3ccc(F)cc3)cc2)cc1 | 0.4 | – | – |
| O=C(O)c1cccc(NCc2ccc(OCc3ccc(F)cc3)cc2OCc2ccc(F)cc2)c1 | 1.2 | 930 | – |
| O=C(O)c1cc(F)cc(NCc2ccc(OCc3ccc(F)cc3)c(Cl)c2)c1 | 1.8 | 52 | – |
